# Assay results taken from ChEMBL document CHEMBL1629465, “Efficient synthesis of novel 1,2,4-triazole fused acyclic and 21-28 membered macrocyclic and/or lariat macrocyclic oxaazathia crown compounds with potential antimicrobial activity” (2010).
# Key:
# Format in all cases: functional
# Penicillium italicum [1] = test: Antimicrobial activity against Penicillium italicum RCMB 001018 at 1 mg/ml by agar diffusion technique; conditions: read-out: DIZ
# In short: (§1)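 Agar well diffusion. Test compounds and reference standard drugs were diluted to 5.0, 2.5 and 1.0 mg/mL and applied to 0.6 cm wells. Inhibition zone beyond the control was scored as 0 (no inhibition), + (0.1–0.5 cm), ++ (0.6–1.0 cm) or +++ (1.0–1.5 cm).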
# Candida albicans [2] = test: Antimicrobial activity against Candida albicans RCMB 005003 at 5 mg/ml by agar diffusion technique; conditions: read-out: DIZ; in short: as §1
# Candida albicans [3] = test: Antimicrobial activity against Candida albicans RCMB 005003 at 1 mg/ml by agar diffusion technique; conditions: read-out: DIZ; in short: as §1
# Escherichia coli [4] = test: Antimicrobial activity against Escherichia coli RCMB 103001 by twofold serial dilution method
# In short: (§2)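 MIC was determined by further twofold serial dilution across twelve levels, from 1000 down to 0.49. Strains were the same bacterial, yeast and fungal RCMB isolates used in the diffusion screen.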
# Pseudomonas aeruginosa [5] = test: Antimicrobial activity against Pseudomonas aeruginosa RCMB 102002 at 2.5 mg/ml by agar diffusion technique; conditions: read-out: DIZ; in short: as §1
# Pseudomonas aeruginosa [6] = test: Antimicrobial activity against Pseudomonas aeruginosa RCMB 102002 at 5 mg/ml by agar diffusion technique; conditions: read-out: DIZ; in short: as §1
# Escherichia coli [7] = test: Antimicrobial activity against Escherichia coli RCMB 103001 at 1 mg/ml by agar diffusion technique; conditions: read-out: DIZ; in short: as §1
# [8] = system: Syncephalastrum racemosum; test: Antimicrobial activity against Syncephalastrum racemosum RCMB 016001 by twofold serial dilution method; in short: as §2
# Escherichia coli [9] = test: Antimicrobial activity against Escherichia coli RCMB 103001 at 2.5 mg/ml by agar diffusion technique; conditions: read-out: DIZ; in short: as §1
# Bacillus subtilis [10] = test: Antimicrobial activity against Bacillus subtilis RCMB 101001 by twofold serial dilution method; in short: as §2
# Penicillium italicum [11] = test: Antimicrobial activity against Penicillium italicum RCMB 001018 at 2.5 mg/ml by agar diffusion technique; conditions: read-out: DIZ; in short: as §1
# Staphylococcus aureus [12] = test: Antimicrobial activity against Staphylococcus aureus RCMB 106001 at 5 mg/ml by agar diffusion technique; conditions: read-out: DIZ; in short: as §1
# Pseudomonas aeruginosa [13] = test: Antimicrobial activity against Pseudomonas aeruginosa RCMB 102002 at 1 mg/ml by agar diffusion technique; conditions: read-out: DIZ; in short: as §1
# Aspergillus fumigatus [14] = test: Antimicrobial activity against Aspergillus fumigatus RCMB 002008 by twofold serial dilution method; in short: as §2
# [15] = system: Syncephalastrum racemosum; test: Antimicrobial activity against Syncephalastrum racemosum RCMB 016001 at 2.5 mg/ml by agar diffusion technique; conditions: read-out: DIZ; in short: as §1
# Staphylococcus aureus [16] = test: Antimicrobial activity against Staphylococcus aureus RCMB 106001 at 1 mg/ml by agar diffusion technique; conditions: read-out: DIZ; in short: as §1
# [17] = system: Syncephalastrum racemosum; test: Antimicrobial activity against Syncephalastrum racemosum RCMB 016001 at 1 mg/ml by agar diffusion technique; conditions: read-out: DIZ; in short: as §1
# Staphylococcus aureus [18] = test: Antimicrobial activity against Staphylococcus aureus RCMB 106001 at 2.5 mg/ml by agar diffusion technique; conditions: read-out: DIZ; in short: as §1
# Aspergillus fumigatus [19] = test: Antimicrobial activity against Aspergillus fumigatus RCMB 002008 at 1 mg/ml by agar diffusion technique; conditions: read-out: DIZ; in short: as §1
# Bacillus subtilis [20] = test: Antimicrobial activity against Bacillus subtilis RCMB 101001 at 1 mg/ml by agar diffusion technique; conditions: read-out: DIZ; in short: as §1
# Candida albicans [21] = test: Antimicrobial activity against Candida albicans RCMB 005003 at 2.5 mg/ml by agar diffusion technique; conditions: read-out: DIZ; in short: as §1
# Penicillium italicum [22] = test: Antimicrobial activity against Penicillium italicum RCMB 001018 by twofold serial dilution method; in short: as §2
# Bacillus subtilis [23] = test: Antimicrobial activity against Bacillus subtilis RCMB 101001 at 2.5 mg/ml by agar diffusion technique; conditions: read-out: DIZ; in short: as §1
# Aspergillus fumigatus [24] = test: Antimicrobial activity against Aspergillus fumigatus RCMB 002008 at 2.5 mg/ml by agar diffusion technique; conditions: read-out: DIZ; in short: as §1
# Pseudomonas aeruginosa [25] = test: Antimicrobial activity against Pseudomonas aeruginosa RCMB 102002 by twofold serial dilution method; in short: as §2
# Aspergillus fumigatus [26] = test: Antimicrobial activity against Aspergillus fumigatus RCMB 002008 at 5 mg/ml by agar diffusion technique; conditions: read-out: DIZ; in short: as §1
# Candida albicans [27] = test: Antimicrobial activity against Candida albicans RCMB 005003 by twofold serial dilution method; in short: as §2
# Staphylococcus aureus [28] = test: Antimicrobial activity against Staphylococcus aureus RCMB 106001 by twofold serial dilution method; in short: as §2
# Bacillus subtilis [29] = test: Antimicrobial activity against Bacillus subtilis RCMB 101001 at 5 mg/ml by agar diffusion technique; conditions: read-out: DIZ; in short: as §1
# [30] = system: Syncephalastrum racemosum; test: Antimicrobial activity against Syncephalastrum racemosum RCMB 016001 at 5 mg/ml by agar diffusion technique; conditions: read-out: DIZ; in short: as §1
# Escherichia coli [31] = test: Antimicrobial activity against Escherichia coli RCMB 103001 at 5 mg/ml by agar diffusion technique; conditions: read-out: DIZ; in short: as §1
# Penicillium italicum [32] = test: Antimicrobial activity against Penicillium italicum RCMB 001018 at 5 mg/ml by agar diffusion technique; conditions: read-out: DIZ; in short: as §1
# [33] = Escherichia coli, RCMB 103001, read-out: MIC
SMILES,zone of inhibition at 1000 µg/mL (Penicillium italicum [1]),zone of inhibition at 5000 µg/mL (Candida albicans [2]),zone of inhibition at 1000 µg/mL (Candida albicans [3]),MIC (Escherichia coli [4]; [33]),zone of inhibition at 2500 µg/mL (Pseudomonas aeruginosa [5]),zone of inhibition at 5000 µg/mL (Pseudomonas aeruginosa [6]),zone of inhibition at 1000 µg/mL (Escherichia coli [7]),zone of inhibition at 2500 µg/mL (Escherichia coli [9]),zone of inhibition at 2500 µg/mL (Penicillium italicum [11]),zone of inhibition at 5000 µg/mL (Staphylococcus aureus [12]),zone of inhibition at 1000 µg/mL (Pseudomonas aeruginosa [13]),zone of inhibition at 2500 µg/mL [15],zone of inhibition at 1000 µg/mL (Staphylococcus aureus [16]),zone of inhibition at 1000 µg/mL [17],zone of inhibition at 2500 µg/mL (Staphylococcus aureus [18]),zone of inhibition at 1000 µg/mL (Aspergillus fumigatus [19]),zone of inhibition at 1000 µg/mL (Bacillus subtilis [20]),zone of inhibition at 2500 µg/mL (Candida albicans [21]),zone of inhibition at 2500 µg/mL (Bacillus subtilis [23]),zone of inhibition at 2500 µg/mL (Aspergillus fumigatus [24]),other results
OC(COc1ccccc1/C=N\n1c(-c2cccnc2)n[nH]c1=S)COc1ccccc1/C=N\n1c(-c2cccnc2)n[nH]c1=S,6 mm,0 mm,0 mm,250 µg/mL,0 mm,0 mm,0 mm,1 mm,6 mm,0 mm,0 mm,1 mm,0 mm,0 mm,0 mm,0 mm,1 mm,0 mm,1 mm,0 mm,"MIC (Escherichia coli [4]): 250 µg/mL; MIC [8]: 250 µg/mL; MIC ([8]; Syncephalastrum racemosum, RCMB 016001, read-out: MIC): 250 µg/mL; MIC (Bacillus subtilis [10]): 250 µg/mL; MIC (Bacillus subtilis [10]; Bacillus subtilis, RCMB 101001, read-out: MIC): 250 µg/mL; MIC (Aspergillus fumigatus [14]): 250 µg/mL; MIC (Aspergillus fumigatus [14]; Aspergillus fumigatus, RCMB 002008, read-out: MIC): 250 µg/mL; MIC (Penicillium italicum [22]): 250 µg/mL"
C1=N\n2c(nnc2-c2cccnc2)SCCCCSc2nnc(-c3cccnc3)n2/N=C\c2ccccc2OCCCCOc2ccccc2/1,0 mm,,0 mm,250 µg/mL,0 mm,,1 mm,1 mm,0 mm,,0 mm,0 mm,1 mm,0 mm,1 mm,0 mm,0 mm,1 mm,0 mm,0 mm,"MIC (Pseudomonas aeruginosa [25]): 250 µg/mL; MIC (Pseudomonas aeruginosa [25]; Pseudomonas aeruginosa, RCMB 102002, read-out: MIC): 250 µg/mL; zone of inhibition at 5000 µg/mL (Aspergillus fumigatus [26]): 0 mm; MIC (Candida albicans [27]): 250 µg/mL; MIC (Candida albicans [27]; Candida albicans, RCMB 005003, read-out: MIC): 250 µg/mL; MIC (Staphylococcus aureus [28]): 250 µg/mL; MIC (Staphylococcus aureus [28]; Staphylococcus aureus, RCMB 106001, read-out: MIC): 250 µg/mL; zone of inhibition at 5000 µg/mL (Bacillus subtilis [29]): 0 mm; zone of inhibition at 5000 µg/mL [30]: 0 mm"
OC1COc2ccccc2CNn2c(nnc2-c2cccnc2)SCCCSc2nnc(-c3cccnc3)n2NCc2ccccc2OC1,0 mm,0 mm,0 mm,,0 mm,0 mm,0 mm,0 mm,0 mm,0 mm,0 mm,0 mm,0 mm,0 mm,0 mm,0 mm,1 mm,0 mm,6 mm,0 mm,zone of inhibition at 5000 µg/mL (Escherichia coli [31]): 0 mm; zone of inhibition at 5000 µg/mL (Aspergillus fumigatus [26]): 0 mm; zone of inhibition at 5000 µg/mL (Penicillium italicum [32]): 0 mm; zone of inhibition at 5000 µg/mL (Bacillus subtilis [29]): 6 mm; zone of inhibition at 5000 µg/mL [30]: 0 mm
